# Test results published in ChEMBL document CHEMBL1131227, “Hydroxyphthalocyanines as potential photodynamic agents for cancer therapy” (1998).
# The source made the active and inactive calls. The rule behind the calls is not given here.
# Assays:
# Mus musculus [1] = organism: Mus musculus; conditions: BALB/c, 2 umol/kg
# EMT6 [2] = assay: Drug dose required to kill 90% of cells(EMT-6 mammary tumor cell line) after 24 hr incubation with a fixed fluence of 2.4 J cm-2.; format: functional
# How it was run: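 EMT-6 mouse mammary tumour cells were grown in Waymouth's medium with 15% FBS. They were seeded at 15 × 10³ per well overnight, then given dye (Cremophor emulsion diluted in Waymouth 1% FBS) for 1 or 24 h at 37 °C. Cells were rinsed and refed, then exposed to red light (λ > 590 nm, 10 mW cm⁻²) to 2.4 J cm⁻². MTT was read at 595 nm the next day. Dye-free cells set 100% survival.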
# EMT6 [3] = conditions: Mus musculus
# Mus musculus [4] = assay: % EMT-6 tumor regression response induced in BALB/c mice after ZnPc and Photofrin-mediated photodynamic therapy (PDT) at a concentration of 2 umol/kg; format: functional
# How it was run: (§1)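 In male BALB/c mice (18–22 g), intradermal EMT-6 tumors on each hind thigh were grown 6–8 days to 3–5-mm diameter. Mice then received 1 or 2 μmol kg⁻¹ dye i.v. in Cremophor emulsion, with red-light exposure 24 h later. Scored as percent of animals showing complete tumor regression 3 weeks after PDT.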
# EMT6 [5] = assay: Light dose required to kill 90% of cells(EMT-6 mammary tumor cell line) after 24 hr incubation with 1 uM concentration; format: functional
# How it was run: (§2)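 EMT-6 cells were seeded at 15 × 10³ per well and incubated 1 or 24 h at 37 °C with 1 μM dye from Cremophor emulsion in Waymouth 1% FBS. They were rinsed, refed with 15% FBS, and given red light (10 mW cm⁻²) over 0.1–20 J cm⁻². After overnight incubation, viability was read by MTT (595 nm). LD₉₀ was extrapolated from survival curves, with eightfold replicates per light dose and at least three experiments.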
# EMT6 [6] = assay: Light dose required to kill 90% of cells(EMT-6 mammary tumor cell line) after 1 hr incubation with 1 uM concentration; format: functional, Mus musculus
# How it was run: as §2
# Mus musculus [7] = assay: % EMT-6 tumor regression response induced in BALB/c mice after ZnPc and Photofrin-mediated photodynamic therapy (PDT) at a concentration of 1 uM/kg; format: functional
# How it was run: as §1
# Mus musculus [8] = assay: % EMT-6 tumor edema response induced in BALB/c mice after ZnPc and Photofrin-mediated photodynamic therapy (PDT) at a concentration of 1 umol/kg; Important; format: functional, organism-based; conditions: tested as the Zn salt or complex
# How it was run: (§3)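 Male BALB/c mice (18–22 g), shaved and depilated, bore EMT-6 tumors from intradermal injection of 2 × 10⁵ cells into each hind thigh. At 6–8 days (tumors 3–5-mm diameter, 2–3-mm thick), dye was given i.v. as a Cremophor emulsion (0.2 mL/20 g) at 1 or 2 μmol kg⁻¹. Red light followed 24 h later. Edema was scored 24 h after PDT as light (+), medium (++), important (+++) or extensive (++++).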
# Mus musculus [9] = assay: % EMT-6 tumor edema response induced in BALB/c mice after ZnPc and Photofrin-mediated photodynamic therapy (PDT) at a concentration of 2 umol/kg; Important; format: functional, organism-based; conditions: tested as the Zn salt or complex
# How it was run: as §3
# Mus musculus [10] = assay: % EMT-6 tumor necrosis response induced in BALB/c mice after ZnPc and Photofrin-mediated photodynamic therapy (PDT) at a concentration of 1 uM/kg; format: functional
# Mus musculus [11] = assay: % EMT-6 tumor edema response induced in BALB/c mice after ZnPc and Photofrin-mediated photodynamic therapy (PDT) at a concentration of 10 uM/kg; format: functional, organism-based; conditions: tested as the Zn salt or complex
# Mus musculus [12] = assay: % EMT-6 tumor necrosis response induced in BALB/c mice after ZnPc and Photofrin-mediated photodynamic therapy (PDT) at a concentration of 10 uM/kg; format: functional, organism-based; conditions: tested as the Zn salt or complex
# [13] = system: V-79 (Cricetulus griseus); assay: Drug dose required to kill 90% of cells after 1 hr incubation with a fixed fluence of 2.4 J cm-2. (assay with Chinese hamster V-79 fibroblasts)
# Mus musculus [14] = assay: % EMT-6 tumor regression response induced in BALB/c mice after ZnPc and Photofrin-mediated photodynamic therapy (PDT) at a concentration of 10 uM/kg; format: functional
# Mus musculus [15] = assay: % EMT-6 tumor edema response induced in BALB/c mice after ZnPc and Photofrin-mediated photodynamic therapy (PDT) at a concentration of 1 umol/kg; Light; format: functional, organism-based; conditions: tested as the Zn salt or complex
# How it was run: as §3
# Mus musculus [16] = assay: % EMT-6 tumor edema response induced in BALB/c mice after ZnPc and Photofrin-mediated photodynamic therapy (PDT) at a concentration of 1 umol/kg; Extensive; format: functional, organism-based; conditions: tested as the Zn salt or complex
# How it was run: as §3
# Mus musculus [17] = assay: % EMT-6 tumor edema response induced in BALB/c mice after ZnPc and Photofrin-mediated photodynamic therapy (PDT) at a concentration of 2 umol/kg; Extensive; format: functional, organism-based; conditions: tested as the Zn salt or complex
# How it was run: as §3
# [18] = Mus musculus, tested as the Zn salt or complex
SMILES,LC90 (EMT6 [2]; [18]),Tumor response (Mus musculus [4]) [%],LD90 (EMT6 [5]; [18]),LD90 (EMT6 [6]) [J cm**-2],Tumor response (Mus musculus [7]) [%],LC90 (EMT6 [2]) [nM],Tumor response (Mus musculus [10]) [%],LD90 (EMT6 [5]) [J cm**-2],further results
[Zn+2].c1ccc2c(c1)-c1nc-2nc2[n-]c(nc3nc(nc4[n-]c(n1)c1ccccc41)-c1ccccc1-3)c1ccccc21 [(PHTHALOCYANINATO)ZINC(II)],inactive,100,inactive,0.14,,,,,Tumor response (Mus musculus [1]): inactive; LC90 (EMT6 [3]): inactive
Oc1cc2c(cc1O)-c1nc-2nc2[n-]c(nc3nc(nc4[n-]c(n1)c1ccccc41)-c1ccccc1-3)c1ccccc21.[Zn+2],,0,,2.4,25,300,62,0.25,Tumor response (Mus musculus [8]): Important; Tumor response (Mus musculus [9]): Important
Oc1ccc2c(c1)-c1nc-2nc2[n-]c(nc3nc(nc4[n-]c(n1)c1ccc(O)cc41)-c1ccc(O)cc1-3)c1ccc(O)cc21.[Zn+2],inactive,,inactive,,,,,,Activity (Mus musculus [11]): inactive; Tumor response (Mus musculus [12]): inactive; LC90 [13]: >100000 nM; LD90 (EMT6 [6]; [18]): inactive; Tumor response (Mus musculus [14]): 0%
Oc1ccc2c(c1)-c1nc-2nc2[n-]c(nc3nc(nc4[n-]c(n1)c1ccccc41)-c1ccccc1-3)c1ccc(O)cc21.[Zn+2],,75,,7.5,0,580,0,0.4,Tumor response (Mus musculus [15]): Light
Oc1ccc2c(c1)-c1nc-2nc2[n-]c(nc3nc(nc4[n-]c(n1)c1ccccc41)-c1ccccc1-3)c1ccccc21.[Zn+2],,25,,0.4,12,120,100,0.15,Tumor response (Mus musculus [16]): Extensive; Tumor response (Mus musculus [17]): Extensive
Oc1ccc2c(c1)-c1nc-2nc2[n-]c(nc3nc(nc4[n-]c(n1)c1ccccc41)-c1ccc(O)cc1-3)c1ccc(O)cc21.[Zn+2],,,,19,,800,,0.48,
